What is called Papp A→B is how fast a substance crosses the layer from the apical side. For orientation: IC50 means the concentration at which inhibition is half-maximal. Broadly, the solubility is how much of the substance goes into solution per volume. A word on the inhibition in vivo: it is the drop in the measured response relative to a control, in per cent.

Consider 2 molecules from ChEMBL document CHEMBL1159125, “Novel 3-aminopyrazole inhibitors of MK-2 discovered by scaffold hopping strategy” (Bioorg Med Chem Lett, 2010).

A short description of data set [1]: Permeability from apical to basolateral side in human Caco-2 cells. It counts as ADME, cell-based. (Passage across Caco-2 layers is used to estimate intestinal permeability.)
Data set [2] concerns the target Mitogen-activated protein kinase 8 (Homo sapiens, UniProt P45983). Description: Inhibition of JNK1.
For data set [3], the target named is Cyclin-dependent kinase 2 (Homo sapiens, UniProt P24941). The experiment in a line: Inhibition of CDK2.
The test system of data set [4] is Mus musculus. Description: Antiinflammatory activity in po dosed OF1 mouse assessed as inhibition of LPS-induced TNFalpha release administered 6 hr prior to LPS challenge measured by ELISA. It counts as functional. Further details: scale not given: the % may be the effect or the level left.
A short description of data set [5]: Drug level in po dosed OF1 mouse blood after 6 hr. It counts as ADME, organism-based, OF. The settings on record: read-out: Drug uptake.
For data set [6], the system named is Mus musculus. The experiment in a line: Antiinflammatory activity in OF1 mouse assessed as inhibition of LPS-induced TNFalpha release at 30 mg/kg, po administered 1 hr prior to LPS challenge measured by ELISA. It counts as functional, organism-based. Further details: dose 30 mg/kg. The procedure, abridged:
(§1)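 Female OF1 mice, 8 weeks old, given compound orally; LPS (20 mg/kg) injected 1 h later. Blood withdrawn 1 h after LPS. Plasma mouse TNFα measured by ELISA; inhibition reported as percent.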
Background: ELISA stands for enzyme-linked immunosorbent assay.

The subject of another data set is THP-1. The experiment in a line: Cytotoxicity against human THP1 cells. It counts as cell-based.
Data set [7] can be described thus: Drug level in po dosed OF1 mouse blood after 1 hr. It counts as ADME, organism-based, OF. The settings on record: read-out: Drug uptake. The procedure, abridged:
(§2)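 Female OF1 mice, 8 weeks old, dosed orally, then LPS (20 mg/kg) injected 1 h later. Blood taken 1 h after LPS, and compound blood levels quantified by LC–MS/MS.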

Data set [8] concerns the target Mitogen-activated protein kinase 14 (Homo sapiens, UniProt Q16539). Description: Inhibition of p38alpha.
Data set [9] can be described thus: Drug level in po dosed OF1 mouse blood after 4 hr. It counts as ADME, organism-based, OF. The settings on record: read-out: Drug uptake.
The nature of data set [10]: Drug level in OF1 mouse blood at 100 mg/kg, po after 1 hr. It counts as ADME, organism-based, OF. Further details: dose 100 mg/kg, route oral. The settings on record: read-out: Drug uptake. The procedure, abridged:
as §2

The target in data set [11] is Mitogen-activated protein kinase 9 (Homo sapiens, UniProt P45984). Description: Inhibition of JNK2.
Sequence of Mitogen-activated protein kinase 9 (P45984 whole entry): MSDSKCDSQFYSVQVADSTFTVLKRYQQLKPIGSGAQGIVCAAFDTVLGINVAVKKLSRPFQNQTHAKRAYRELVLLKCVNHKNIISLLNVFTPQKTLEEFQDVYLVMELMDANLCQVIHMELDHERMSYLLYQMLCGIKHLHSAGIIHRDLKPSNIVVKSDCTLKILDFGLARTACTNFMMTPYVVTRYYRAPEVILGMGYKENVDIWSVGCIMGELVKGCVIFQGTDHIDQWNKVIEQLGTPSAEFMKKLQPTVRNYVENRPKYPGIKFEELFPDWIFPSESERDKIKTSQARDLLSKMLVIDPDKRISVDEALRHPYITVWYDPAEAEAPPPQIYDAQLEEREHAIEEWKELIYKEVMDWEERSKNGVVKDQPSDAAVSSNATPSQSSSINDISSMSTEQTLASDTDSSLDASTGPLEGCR
In data set [12] the test system is Mus musculus. Description: Antiinflammatory activity in po dosed OF1 mouse assessed as inhibition of LPS-induced TNFalpha release administered 1 hr prior to LPS challenge measured by ELISA. It counts as functional. The procedure, abridged: as §1
Data set [13] can be described thus: Aqueous solubility at pH 1 to 6.8. The settings on record: aqueous medium. It counts as physicochemical.
Data set [14] has as its system Mus musculus. The experiment in a line: Antiinflammatory activity in po dosed OF1 mouse assessed as inhibition of LPS-induced TNFalpha release administered 4 hr prior to LPS challenge measured by ELISA. It counts as functional. Further details: scale not given: the % may be the effect or the level left.
Data set [15] is described as follows: Drug level in OF1 mouse blood at 30 mg/kg, po after 1 hr. Further details: dose 30 mg/kg, route oral. The settings on record: read-out: Drug uptake. It counts as ADME, organism-based, OF. The procedure, abridged:
as §2

Data set [16] deals with Mus musculus. Description: Antiinflammatory activity in OF1 mouse assessed as inhibition of LPS-induced TNFalpha release at 100 mg/kg, po administered 1 hr prior to LPS challenge. It counts as functional. The procedure, abridged: as §1

Calls of active or inactive are those of the source. The calls are words filed in the database; no cut-off is given here.

Sequence of Mitogen-activated protein kinase 14 (Q16539 whole entry): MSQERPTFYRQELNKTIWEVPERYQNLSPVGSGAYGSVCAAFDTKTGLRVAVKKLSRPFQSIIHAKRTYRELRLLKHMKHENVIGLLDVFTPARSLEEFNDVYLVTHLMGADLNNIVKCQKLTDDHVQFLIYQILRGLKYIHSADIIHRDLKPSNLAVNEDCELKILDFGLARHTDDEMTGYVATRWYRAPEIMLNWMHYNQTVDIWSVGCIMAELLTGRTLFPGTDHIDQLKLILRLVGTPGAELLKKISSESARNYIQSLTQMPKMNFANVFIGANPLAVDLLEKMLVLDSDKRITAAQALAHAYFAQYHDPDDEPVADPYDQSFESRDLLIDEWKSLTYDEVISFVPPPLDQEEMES
Sequence of Mitogen-activated protein kinase 8 (P45983 whole entry): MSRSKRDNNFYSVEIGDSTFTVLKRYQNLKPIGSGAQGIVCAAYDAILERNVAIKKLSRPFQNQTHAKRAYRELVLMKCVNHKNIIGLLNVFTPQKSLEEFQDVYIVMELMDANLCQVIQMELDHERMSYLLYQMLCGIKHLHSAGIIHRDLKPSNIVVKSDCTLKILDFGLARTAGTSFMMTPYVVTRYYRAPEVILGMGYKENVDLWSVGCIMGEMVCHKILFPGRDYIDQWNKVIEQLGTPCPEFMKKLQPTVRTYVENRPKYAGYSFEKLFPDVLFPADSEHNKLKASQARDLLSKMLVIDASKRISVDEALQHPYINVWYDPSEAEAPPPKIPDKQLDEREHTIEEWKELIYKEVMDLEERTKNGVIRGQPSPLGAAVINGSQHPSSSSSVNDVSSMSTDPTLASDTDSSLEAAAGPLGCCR

For the molecule `COc1ccc(-n2cc(-c3ccc4c(c3)C(=O)NCC4)c(N)n2)cc1`, the Papp A→B in data set [1] came to 48.3 ×10⁻⁶ cm/s.
For `Nc1nn(-c2cccc(-c3ccc4cc[nH]c4c3)c2)cc1-c1ccc2c(c1)CCNC2=O`, the IC50 was greater than 10 µM in data set [2]; greater than 10 µM in data set [3]; greater than 20 µM with THP-1; greater than 10 µM in data set [8]; greater than 10 µM in [11]. In addition, the figures for the Activity with Mus musculus [4] and in the data set with Mus musculus [14] were 67% and 23%, respectively. In addition, in data set [5], the concentration at 6 h was 25.8 µM. The outcome with Mus musculus [6] was inactive. Further, the concentration at 1 h was determined as 14.1 µM in data set [7], 17.4 µM in data set [10] and 1.7 µM in data set [15]. The concentration at 4 h in data set [9] was determined as 6.8 µM. For the same molecule, the “inhibition (INH)” value with Mus musculus [12] was 66%. The same molecule displayed a solubility in data set [13] of less than 2 µg/mL. The inhibition in vivo at 100 mg/kg with Mus musculus [16] worked out at 68%.
